Experimental data published in PubChem BioAssay AID1381 (University of Pittsburgh Molecular Library Screening Center, 2008).
About 1,000 (0.45%) of roughly 220,000 compounds were called active.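 How the source made its calls: active means plate z-score of nuclear minus cytoplasmic receptor signal below a set negative limit, without overly bright fluorescence or cell loss (cut at about -3.5 in these data, passing the limit was not always enough); inactive means the rest, inconclusive results apart.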 What follows is part of a selection rich in actives, with near analogues and random picks from the rest.

Test: inhibitors of GR-EGFP nuclear translocation, primary screen, dynein cargo transport inhibitor project, imaging, high-content, 3617.4 mouse cells (AID 1381)
Conditions: stimulated with dexamethasone, 1 µM
Outline: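 Also added – dexamethasone, 1.0 µM final · Buffer or medium – tet-free, stripped-serum medium · Schedule – induction 48 h, compound 1 h, agonist 30 min · Detection – formaldehyde fixation, Hoechst nuclear stain, 10x automated fluorescence imaging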

[1] = measured here: cell count per field, at 20 µM
[2] = measured here: cytoplasmic GR-EGFP intensity, at 20 µM, stronger effect = higher value
[3] = measured here: nuclear GR-EGFP intensity, at 20 µM, stronger effect = lower value
[4] = measured here: cell count per field, at 50 µM
[5] = measured here: cytoplasmic GR-EGFP intensity, at 50 µM, stronger effect = higher value
[6] = measured here: nuclear GR-EGFP intensity, at 50 µM, stronger effect = lower value

Structure (SMILES) | z-score (at 20 µM, stronger effect = lower value) | z-score [1] | z-score [2] | z-score [3] | z-score (at 50 µM, stronger effect = lower value) | z-score [4] | z-score [5] | z-score [6]
O=c1[nH]c2ccccc2n2c(-c3ccccc3)nnc12 |  |  |  |  | -4.53 (active) | 0.378 | 0.89 | -2.64
O=C(Nc1ccc(F)cc1)c1cccnc1N1CCOCC1 |  |  |  |  | 0.0462 (inactive) | 1.37 | -0.00933 | 0.174
COCCN(CCOC)C(=S)Nc1ccccc1Cl | -0.23 (inactive) | 0.546 | 0.025 | -0.44 |  |  |  | 
COc1cccc(C(=O)Oc2cc(C)[nH]c(=O)c2[N+](=O)[O-])c1 | 1.66 (inactive) | -1.05 | -0.136 | 0.869 |  |  |  | 
CCN(CC)c1ccc2c(Nc3ccccc3)c(C=O)c(=O)oc2c1 | 1.78 (inactive) | -1.59 | 1.04 | 1.54 |  |  |  | 
O=C(c1cccs1)N1CCN(C(=O)N2CCOCC2)CC1 | -0.705 (inactive) | 0.766 | -0.299 | -0.226 |  |  |  | 
O=C(Nc1ccccc1Cl)/C(Cl)=C(\Cl)S(=O)c1ccccc1 (configuration not stated) | -7.75 (active) | 0.218 | 2.93 | -2.78 |  |  |  | 
C/C(N)=C(/C#N)C(=O)COC(=O)c1cc(-c2cccc(Br)c2)nc2ccccc12 | 0.554 (inactive) | -0.985 | -0.242 | 0.468 |  |  |  | 
C/C(CC(=O)Nc1cccc(C(F)(F)F)c1)=N\NC(=O)C(=O)NCC(C)C | -0.981 (inactive) | 0.594 | -0.237 | -0.369 |  |  |  | 
Cc1ccccc1NC(=S)Nc1cccc([N+](=O)[O-])c1 | -0.523 (inactive) | -0.0166 | -0.193 | -0.37 |  |  |  | 
CCOc1cc(N2CCOCC2)c(OCC)cc1NC(=O)C1=NN(c2cccc(C)c2)C(=O)CC1 | 0.424 (inactive) | 0.873 | -0.249 | -0.0907 |  |  |  | 
Cc1ccc2nc(-c3ccncc3)cc(C(=O)Nc3ccc(OC(F)F)cc3)c2c1 | -0.0501 (inactive) | 0.497 | -0.311 | -0.123 |  |  |  | 
O=Cc1ccc(Oc2cccc(C(F)(F)F)c2)nc1 | 1.74 (inactive) | -2.12 | 0.359 | 1.33 |  |  |  | 
Cc1ccc2nc(C)c3c(c2c1)N(c1ccccc1)CC3 | -0.838 (inactive) | 0.0751 | -0.205 | -0.482 |  |  |  | 
COc1ccc(CCc2nnc(CCC(=O)NCc3cnn(-c4ccccc4C)c3)o2)cc1 | 1.76 (inactive) | -1.6 | -0.0906 | 1.43 |  |  |  | 
O=C(NCCc1ccccc1)Oc1ccc(Cl)cc1 | -0.396 (inactive) | 0.0482 | -0.223 | -0.459 |  |  |  | 
CN1CCN(C(=O)/C(=C\c2cccs2)NC(=O)c2cccs2)CC1 | -0.757 (inactive) | 1.17 | -0.214 | -0.212 |  |  |  | 
COC(=O)C(C(=O)Nc1cccc(Cl)c1C)C1CCCC1 (configuration not stated) | 0.289 (inactive) | 0.616 | 0.0155 | -0.208 |  |  |  | 
Cc1cc(SCC(=O)c2ccccc2)nc(SCC(=O)c2ccccc2)n1 | 3.42 (inactive) | -0.936 | -0.199 | -0.0972 |  |  |  | 
COc1ccc(CN(Cc2ccc(OC)cc2)C(=O)c2cccs2)cc1 | -0.594 (inactive) | 0.82 | -0.256 | -0.492 |  |  |  | 
O=C(Nc1cccc([N+](=O)[O-])c1)Nc1ccc(Cl)cn1 | 0.686 (inactive) | -0.334 | -0.0491 | 0.778 |  |  |  | 
CC(C)(C)c1cc(NC(=O)NN2CCOCC2)nn1-c1c(Cl)cc(Cl)cc1Cl | 0.305 (inactive) | 0.973 | -0.287 | -0.0782 |  |  |  | 
COc1cc(CO)c(C2(CO)CCCC2)cc1OC | 0.000321 (inactive) | -0.54 | -0.145 | 0.499 |  |  |  | 

Structure (SMILES) | z-score (at 20 µM, stronger effect = lower value) | z-score [1] | z-score [2] | z-score [3] | z-score (at 50 µM, stronger effect = lower value) | z-score [4] | z-score [5] | z-score [6]
COc1ccc(C(=O)NCC(=O)N/N=C/c2ccc([N+](=O)[O-])s2)cc1OC | -0.653 (inactive) | 0.617 | -0.211 | -0.24 |  |  |  | 
O=C(Nc1ccccc1)OCc1cc(-c2ccc(Cl)cc2)on1 | 1.93 (inactive) | -1.86 | -0.165 | 1.78 |  |  |  | 
Cc1cc(NC(=O)Nc2ccc(Cl)cc2)n(-c2ccccc2)n1 | -0.438 (inactive) | -0.392 | -0.229 | 0.639 |  |  |  | 
Cc1cc(=O)oc2c1c(C)nn2-c1ccc(Cl)cc1 | -0.357 (inactive) | 1.43 | -0.242 | -0.696 |  |  |  | 
Cc1cc(C)nc(S/C=C/C(=O)c2ccccc2)n1 | -5.15 (active) | 1.04 | 1.08 | -2.68 |  |  |  | 
Cc1ccnc(N2CCN(C(=O)CSc3nc4ccccc4nc3N3CCCCC3)CC2)c1 | -1.05 (inactive) | 0.232 | -0.187 | -0.257 |  |  |  | 
O=C(NCc1ccc(F)cc1)C(c1ccccc1)N(C(=O)c1csnn1)C1CC1 (configuration not stated) | 2.29 (inactive) | -1.97 | -0.277 | 0.843 |  |  |  | 
COc1ccc(NC(=O)/C(Cl)=C(/Cl)S(=O)Cc2ccc(C)cc2)cn1 (configuration not stated) | -5.02 (inactive) | -1.31 | 4.96 | -1.87 |  |  |  | 
COc1ccc(C)cc1NC(=S)Nc1ccccc1SC | -0.497 (inactive) | 0.252 | -0.293 | -0.178 |  |  |  | 
O=C(Nc1ccc(F)cc1)C1CCN(C(=O)c2ccc([N+](=O)[O-])cc2)CC1 | -0.907 (inactive) | 0.228 | 0.208 | -0.321 |  |  |  | 
O=C(O)c1ccccc1OCc1ccccc1Cl | 1.56 (inactive) | -0.166 | -0.834 | 1.06 |  |  |  | 
O=S1(=O)CC/C(=N\Nc2ccc(F)cc2)c2ccsc21 | -0.204 (inactive) | -0.257 | -0.126 | -0.15 |  |  |  | 
Cc1ccc(C(C)NC(=O)Cn2nc(C)c([N+](=O)[O-])c2C)cc1 (configuration not stated) | -0.784 (inactive) | 0.727 | -0.261 | -0.607 |  |  |  | 
COCCn1c(C)cc(C(=O)COC(=O)/C=C/c2cccc(OC)c2)c1C | -0.49 (inactive) | 0.119 | -0.317 | -0.136 |  |  |  | 
Nc1ccccc1SC(C[N+](=O)[O-])c1ccccc1 (configuration not stated) | -4.57 (active) | -0.167 | 2.56 | -1.84 |  |  |  | 
CCc1c(SCCC(=O)O)nc2ccccc2c1C | -0.704 (inactive) | 0.903 | -0.252 | -0.0559 |  |  |  | 
O=C(NNS(=O)(=O)Cc1ccccc1)c1ccc([N+](=O)[O-])cc1 | -0.775 (inactive) | 0.134 | -0.751 | -0.634 |  |  |  | 
O=S1(=O)CCC(NC(=S)SCc2ccccc2Br)C1 (configuration not stated) | -3.97 (active) | -0.868 | 1.57 | -1.78 |  |  |  | 
NNC(=O)c1ccc(Cl)cc1Cl | 0.203 (inactive) | -0.823 | -0.243 | 0.206 |  |  |  | 
Nn1cnnc1N/N=C/c1cc([N+](=O)[O-])c(Cl)cc1Cl | 0.859 (inactive) | -0.348 | 0.536 | 0.371 |  |  |  | 
CCCc1nc2oc3c(=O)[nH]cnc3c2c2c1COC(C)(C)C2 | -0.456 (inactive) | 0.775 | -0.274 | -0.288 |  |  |  | 
Nc1ccccc1Sc1ccc(C(F)(F)F)cc1[N+](=O)[O-] | -0.595 (inactive) | 0.488 | -0.213 | -0.319 |  |  |  | 
Cc1cc(NC(=O)CSc2nc3cc(Cl)ccc3c(=O)n2Cc2ccco2)no1 | 2.31 (inactive) | -1.55 | -0.306 | 1.39 |  |  |  | 

Structure (SMILES) | z-score (at 20 µM, stronger effect = lower value) | z-score [1] | z-score [2] | z-score [3] | z-score (at 50 µM, stronger effect = lower value) | z-score [4] | z-score [5] | z-score [6]
Cn1c2ccccc2c(=O)c2c(=O)n(Cc3ccco3)c(COc3ccccc3)nc21 | 0.301 (inactive) | -0.271 | -0.198 | 0.291 |  |  |  | 
COc1ccc(NC(=S)Nc2ccccc2Cl)cn1 | 1.03 (inactive) | -0.0291 | -0.33 | 0.285 |  |  |  | 
O=C(NCC1CCCO1)c1cc(-c2ccccc2)nc2ccccc12 (configuration not stated) | 0.068 (inactive) | 0.631 | -0.236 | 0.0806 |  |  |  | 
Cc1c(C(=O)Nc2ccccc2)sc2nc3n(c(=O)c12)CCCCC3 | 0.507 (inactive) | 0.149 | -0.32 | 0.154 |  |  |  | 
O=C(Nc1ccc(N2CCOCC2)cc1)c1ccc2c(c1)OCO2 | 1.56 (inactive) | -0.797 | -0.257 | 0.727 |  |  |  | 
O=C(COC(=O)c1ccccc1)Nc1cccc(S(=O)(=O)N2CCOCC2)c1 | 0.599 (inactive) | -0.0984 | -0.271 | 0.704 |  |  |  | 
Nc1nnn(CC(=O)N/N=C/c2ccc(O)cc2)n1 | -0.272 (inactive) | 0.973 | -0.243 | 0.283 |  |  |  | 
Cc1cccc(NC(=S)N2CCC(c3nc4ccccc4s3)CC2)c1 | -0.203 (inactive) | 0.43 | -0.197 | -0.339 |  |  |  | 
CC1CCN(C(=O)c2ccc(CSc3ccc(Cl)cc3)cc2)CC1 | -0.555 (inactive) | 0.71 | -0.258 | -0.29 |  |  |  | 
O=C1/C(=C\c2cccnc2)CN(Cc2ccccc2)C/C1=C\c1cccnc1 | -3.59 (active) | -0.00204 | 0.672 | -2.16 |  |  |  | 
CC(=O)Nc1ccc(S(=O)(=O)NCC(=O)OCc2cc(=O)oc3ccc4ccccc4c23)cc1 | 0.304 (inactive) | -0.781 | -0.141 | -0.169 |  |  |  | 
Cc1ccc(NC(=O)c2cc(-c3ccc(C)o3)nc3ccccc23)nc1 |  |  |  |  | -3.31 (inactive) | -0.441 | 0.617 | -1.89
CC1=C/C(=N\S(=O)(=O)c2ccccc2)C(C(C)C)=CC1=O | -0.707 (inactive) | -0.217 | -0.313 | 0.209 |  |  |  | 
O=C(CCl)N(Cc1cccc([N+](=O)[O-])c1)c1cccc(Cl)c1 | -4.69 (active) | -1.23 | 2.38 | -2.48 |  |  |  | 
CC1(C)CCSC(/C=C/c2ccccc2)=N1 | -6.85 (active) | 1.01 | 1.09 | -2.95 |  |  |  | 
Cc1nnc(SCCCCSc2nnc(C)c(=O)[nH]2)[nH]c1=O | -0.311 (inactive) | -0.339 | -0.259 | -0.0707 |  |  |  | 
COc1ccc(-c2cc(C(F)(F)F)nc(S(C)(=O)=O)n2)cc1OC | -5.48 (active) | 0.235 | 1.61 | -2.61 |  |  |  | 
C=CCOC(=O)C1=C[C@@H](c2ccccc2)C[C@@H](OCc2ccc(CO)cc2)O1 | -0.243 (inactive) | -0.581 | -0.228 | 0.233 |  |  |  | 
N#Cc1cccc(NC(=O)COC(=O)c2ccccc2C(=O)c2ccc(Cl)c([N+](=O)[O-])c2)c1 | -0.407 (inactive) | 0.615 | -0.326 | -0.496 |  |  |  | 
Cc1cc(-c2n[nH]c(=S)n2/N=C/C(Br)=C/c2ccccc2)n[nH]1 | -4.43 (active) | -1.17 | 0.939 | -2.57 |  |  |  | 
Cc1cccc(OP(=O)(Nc2c(C)n(C)n(-c3ccccc3)c2=O)Oc2cccc(C)c2)c1 | 1.6 (inactive) | -1.31 | -0.218 | 1.25 |  |  |  | 
CCOc1ccc(C(C)=O)cc1CSc1nnc(-c2ccncc2)n1CCOC | 0.185 (inactive) | 0.406 | -0.242 | 0.523 |  |  |  | 
